# PRMT1 FP inh: inhibitors of human PRMT1; Q99873; recombinant PRMT1, activity-based probe fluorescence polarization; inhibition, % at 2.79 µM; hit rate 1.3% among 370,000; AID 652257;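 active = inhibition above about 21% made by adding two undisclosed values, limit read from the data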
# CTSL1 counter: blocks F. hepatica cathepsin L1 in PFM18AAP counter-screen; hit rate 0.49% among 300,000; AID 1906; inhibition, % at 5.96 µM; recombinant F. hepatica cathepsin L1, Z-Leu-Arg-MCA fluorescence;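 active = inhibition above the mean of all tested compounds plus 3 SD, set per screening campaign, cut at about 17% in these data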
# GSTO1 inh: counter-screen for RBBP9 inhibitors: inhibitors of human GSTO1. inhibition, % at 5.96 µM. AID 1974. hit rate 1.1% among 300,000. recombinant GSTO1, activity-based probe fluorescence polarization;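 active = inhibition above the campaign mean inhibition plus 3 SD, cut at about 35% in these data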
# PAD4 inh: PAD4 (human) enzyme inhibition. Q9UM07. recombinant PAD4, RCA probe fluorescence polarization. hit rate 0.41% among 330,000. inhibition, % at 6.36 µM;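 active = percent inhibition above a cutoff equal to the mean of all tested compounds plus 3 SD, cut at about 15% in these data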
# TDP2 absorb: TDP2 (human) inhibition, absorbance primary screen; inhibition, % at 12.8 µM; hit rate 0.34% among 370,000; recombinant TDP2, T5PNP hydrolysis, p-nitrophenol absorbance 415 nm; AID 720702;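 active = inhibition above the mean of all tested compounds plus 3 SD, set per campaign, cut at about 25% in these data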
# Target sequence (O95551 whole entry, looked up): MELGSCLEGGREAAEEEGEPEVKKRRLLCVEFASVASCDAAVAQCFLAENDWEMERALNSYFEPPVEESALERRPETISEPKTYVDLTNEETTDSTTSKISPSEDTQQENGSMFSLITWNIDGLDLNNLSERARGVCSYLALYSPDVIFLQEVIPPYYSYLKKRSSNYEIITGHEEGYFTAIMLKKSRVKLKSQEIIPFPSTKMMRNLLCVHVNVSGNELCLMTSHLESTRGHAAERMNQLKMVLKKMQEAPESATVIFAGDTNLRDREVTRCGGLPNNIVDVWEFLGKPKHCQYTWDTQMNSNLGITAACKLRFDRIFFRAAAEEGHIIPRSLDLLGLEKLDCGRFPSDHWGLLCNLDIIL
#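 Test system: human TDP2 enzyme; Input: 120 nM TDP2 per well; Buffer or medium: Mg2+-containing Tris-HCl buffer, pH 7.5; Reagent: 5 mM T5PNP; Dosing: 12.8 µM single point, 1% DMSO; Incubation: reaction 2 h, 37 °C; Detection: p-Nitrophenol epi absorbance; Read-out: % inhibition relative to enzyme-containing and enzyme-free wells; Replicates: single well per compound.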
# Numbers stand for hits; – = inactive; · = no result given. An excerpt weighted towards active compounds, which were near 2.5% of everything screened.
SMILES,PRMT1 FP inh,CTSL1 counter,GSTO1 inh,PAD4 inh,TDP2 absorb
COC(=O)[C@@]1(Sc2ccccc2)CC(=O)N[C@@H]1c1ccccc1,–,·,·,·,–
O=C(CSC1=Nc2ccccc2C2CC=NN12)Nc1ccc(F)c(F)c1F (stereo unspecified),22,·,·,–,–
CCC[C@H]1[C@@H](OC(=O)NCc2cccc(Cl)c2)CC[C@@]23CCCN2C(=O)CCC[C@@H]13,–,·,·,·,–
Cc1nc2sc(C(c3ccccc3)N3CC(C)OC(C)C3)c(O)n2n1 (stereo unspecified),–,–,–,–,–
CCOC(=O)c1c(C)[nH]c(C(=O)COC(=O)CNC(=O)C2CCCCC2)c1C,–,27,–,–,–
Cc1ccccc1Cn1cc(COC(=O)NCC(C)C)nn1,–,·,·,·,–
COC(=O)CSc1cc([N+](=O)[O-])ccc1NC(=O)OC,–,19,–,–,–
CCN1C(=O)C(O)(CC(=O)/C=C/C=C/c2ccccc2)c2ccccc21 (stereo unspecified),–,22,–,–,–
CN(c1ncnc(N)c1[N+](=O)[O-])C1CCS(=O)(=O)C1 (stereo unspecified),–,–,–,–,–
Nc1cc2c3c(cccc3c1)C(=O)N(CCN1CCCC1)C2=O,–,–,–,–,–
COC(C[C@H]1O[C@@H]1C(=O)[C@H](C)OCc1ccccc1)OC,–,74,–,–,–
O=C(CSc1nc2ccccc2c(=O)[nH]1)c1ccc(O)c(O)c1,23,–,–,–,–
N/C(Cc1nc2ccccc2s1)=N\O,–,–,–,–,–
NC(=O)c1ccc(SCC(=O)OCC(=O)N2CCN(C(=O)c3ccco3)CC2)c([N+](=O)[O-])c1,22,–,–,–,–
COC(=O)C1=C(O)/C(=C\c2ccc(CNC(=O)C(=O)Nc3ccc(C)cc3)o2)N=C1C,–,–,–,–,–
O=C(Nc1ccc(Cl)c(Cl)c1)c1ccc(Cl)c(Cl)c1,–,–,–,–,–
NCCCCCc1nnc(SCC(=O)Nc2cccc(Cl)c2)o1,–,17,–,–,–
CSCC[C@H](Nc1ncnc2sc(C)c(C)c12)C(=O)O,–,19,–,–,–
COc1cc(/C=C2/C(=O)NN(c3cccc(Cl)c3)C2=O)cc(OC)c1O,22,–,–,–,–
CCOC(=O)[C@@]12CN(C(=O)OC(C)(C)C)CC=C1N(Cc1ccc(OC)cc1)C(=O)[C@H]2CC(=O)N1CCSCC1,–,·,·,·,–
CCc1cccc(CC)c1NC(=S)/C(=C(\[O-])c1ccc(Cl)s1)[n+]1ccccc1,–,34,–,–,–
N#CC1=C(N)SC(N)=C(C#N)C1c1ccc([N+](=O)[O-])cc1,30.9,–,–,–,–
CN(CCO)c1cccc2c1S(=O)(=O)N(Cc1cn(Cc3ccccc3C(F)(F)F)nn1)Cc1ccccc1O2,–,·,·,·,–
Cc1cccc(C(=O)Nc2nc3ncccn3c2-c2ccc(F)c(F)c2)c1,–,·,·,·,–
O=C(O)c1ccc(/C=N/n2cc(-c3ccccc3)[nH]c2=S)cc1,–,–,–,–,–
SMILES,PRMT1 FP inh,CTSL1 counter,GSTO1 inh,PAD4 inh,TDP2 absorb
O=C(CSc1nc2ccccc2n1CC(=O)N1CCCC1)N1CCN(C(=O)c2ccco2)CC1,–,27,–,–,–
O=C(CCCCl)Nc1c2c(nn1-c1ccccc1)CSC2,23,–,–,–,–
CCOc1ccc(N2C(=O)CS/C2=C(\C(Cl)=C(Cl)Cl)[N+](=O)[O-])cc1,·,–,50.8,–,·
CCOC(=O)C[n+]1c(C)sc2ccc(OC)cc21,·,–,–,18,·
CCOC(=O)CC[C@H](NC(=O)[C@@H]1CC=C[C@@H]2CCN(Cc3ccc(Cl)cc3)C(=O)[C@@H]21)C(=O)OCC,–,·,·,·,–
Cc1[nH]n(-c2ccccc2)c(=O)c1C(C[N+](=O)[O-])c1ccc(Cl)cc1 (stereo unspecified),–,–,61,–,27
COc1ccccc1-c1nnc(Sc2nc([N+](=O)[O-])nn2C)o1,–,77,–,–,–
CCOc1ccc(-n2c(COc3ccc(Cl)cc3)nnc2SCC(=O)Nc2ccc(OCc3ccccc3)cc2)cc1,–,·,·,·,–
COc1ccc(C2C3=C(N=C4SCC(=O)N42)c2ccccc2CC3)cc1 (stereo unspecified),24.4,–,–,–,–
O=C(C=Cc1ccccc1)c1cc(Br)ccc1O,–,·,·,·,–
C#CCNC(=O)C[C@H]1C[C@@]2(C(=O)OC)C(=C[C@H](C(C)(C)C)O[C@@H]2C)N(Cc2ccco2)C1=O,–,·,·,·,–
COC(=O)[C@]12C[C@H](CC(=O)NCCCCc3ccccc3)C(=O)N(Cc3ccco3)C1=C[C@H](C(C)(C)C)O[C@@H]2C,–,·,·,·,–

# Screening results (PubChem)
